Reference: ChEMBL document CHEMBL1125288, “Structure-activity relationships of 1-[(2-hydroxyethoxy)methyl]-6-(phenylthio)thymine analogues: effect of substitutions at the C-6 phenyl ring and at the C-5 position on anti-HIV-1 activity” (J Med Chem, 1992)

Key:
[1] = Concentration required to achieve 50% protection of MT-4 cells against the cytopathic effect of HIV-1.; format: functional, cell-based; conditions: Homo sapiens, MT4
In short: (§1)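 MT-4 cells at 1 × 10^6 cells/mL were infected with HIV-1 (HTLV-IIIB) or HIV-2 (LAV-2ROD) at an MOI of 0.02 (virus titrated as CCID50 in MT-4). Cells were plated immediately onto serial compound dilutions from DMSO stocks of 50 mM or higher. After 4 days at 37 °C, viable cells were counted by MTT.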

MT4 = assay: Concentration required to reduce the viability of mock-infected MT-4 cells by 50%.; format: functional; conditions: Homo sapiens
In short: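 Mock-infected MT-4 cells were run in parallel with the antiviral assay: 1 × 10^6 cells/mL, serial compound dilutions, 4 days at 37 °C.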

[2] = Concentration of compound required to reduce the viability of mock-infected PBL(peripheral blood lymphocytes) cells. by 50%; format: functional; conditions: Homo sapiens
[3] = Concentration required inhibit HIV-1 (HTLV-IIIb strain) replication in PBL(peripheral blood lymphocytes) cells.; format: functional, cell-based; conditions: Homo sapiens
In short: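 Phytohemagglutinin-stimulated PBL at 1 × 10^6 cells/mL were infected with HIV-1 HTLV-IIIB at an MOI of 0.2 and cultured at 37 °C with varied compound concentrations. On day 4 cells were subcultured 1:5 into fresh medium with compound. On day 7, p24 antigen in the supernatant was measured by sandwich ELISA, and EC50 was derived.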

[4] = Concentration of compound required to reduce the viability of mock-infected HIV-2 (LAV-2ROD)/MT-4 cells by 50%; format: functional; conditions: Homo sapiens, MT4
In short: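 Mock-infected MT-4 cells, run in parallel with the HIV-2 LAV-2ROD antiviral assay. Cells at 1 × 10^6 cells/mL were plated into wells holding serial compound dilutions, with DMSO stocks at 50 mM or higher. After 4 days at 37 °C, viable cells were counted by the MTT method.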

[5] = Concentration required inhibit HIV-2 (LAV-2ROD)replication in MT-4 cells.; format: functional, cell-based; conditions: Homo sapiens, MT4; in short: as §1

EC50 [1] | SMILES | CC50 (MT4) | CC50 [2] | EC50 [3] | CC50 [4] | EC50 [5]
13 µM | Cc1c(Sc2cccc(Cl)c2)n(COCCO)c(=O)[nH]c1=O | 210 µM | – | – | – | –
10 µM | Cc1c(Sc2cccc(I)c2)n(COCCO)c(=O)[nH]c1=O | 106 µM | – | – | – | –
12 µM | Cc1c(Sc2cccc(C(C)(C)C)c2)n(COCCO)c(=O)[nH]c1=O | 75 µM | – | – | – | –
0.063 µM | CC(C)c1c(Sc2ccccc2)n(COCCO)c(=O)[nH]c1=O | 231 µM | – | – | – | –
0.12 µM | CCc1c(Sc2ccccc2)n(COCCO)c(=O)[nH]c1=O | 400 µM | 108 µM | 0.19 µM | 400 µM | > 400 µM
2.5 µM | C=CCc1c(Sc2ccccc2)n(COCCO)c(=O)[nH]c1=O | 183 µM | – | – | – | –
> 292 µM | Cc1c(Sc2cccc(CO)c2)n(COCCO)c(=O)[nH]c1=O | 292 µM | – | – | – | –
140 µM | Cc1c(Sc2ccccc2[N+](=O)[O-])n(COCCO)c(=O)[nH]c1=O | > 250 µM | – | – | – | –
> 190 µM | Cc1c(Sc2ccc([N+](=O)[O-])cc2)n(COCCO)c(=O)[nH]c1=O | 190 µM | – | – | – | –
> 306 µM | Cc1c(Sc2cccc(C(N)=O)c2)n(COCCO)c(=O)[nH]c1=O | 306 µM | – | – | – | –
82 µM | Cc1c(Sc2cccc(O)c2)n(COCCO)c(=O)[nH]c1=O | 446 µM | – | – | – | –
> 130 µM | Cc1c(Sc2ccccc2Cl)n(COCCO)c(=O)[nH]c1=O | 130 µM | – | – | – | –
> 250 µM | Cc1c(Sc2ccc(Cl)cc2)n(COCCO)c(=O)[nH]c1=O | > 250 µM | – | – | – | –
220 µM | Cc1ccc(Sc2c(C)c(=O)[nH]c(=O)n2COCCO)cc1 | > 250 µM | – | – | – | –
2.7 µM | CCc1cccc(Sc2c(C)c(=O)[nH]c(=O)n2COCCO)c1 | 181 µM | – | – | – | –
19 µM | COc1ccccc1Sc1c(C)c(=O)[nH]c(=O)n1COCCO | > 250 µM | – | – | – | –
> 352 µM | Cc1c(Sc2cccc(C(=O)O)c2)n(COCCO)c(=O)[nH]c1=O | 352 µM | – | – | – | –
22 µM | COc1cccc(Sc2c(C)c(=O)[nH]c(=O)n2COCCO)c1 | > 250 µM | – | – | – | –
– | CCc1c(Sc2cc(C)cc(C)c2)n(COCCO)c(=O)[nH]c1=O | 149 µM | – | – | – | –
> 277 µM | Cc1c(Sc2ccc(O)cc2)n(COCCO)c(=O)[nH]c1=O | 277 µM | – | – | – | –
– | Cc1cc(C)cc(Sc2c(C)c(=O)[nH]c(=O)n2COCCO)c1 | 243 µM | – | – | – | –

EC50 [1] | SMILES | CC50 (MT4) | CC50 [2] | EC50 [3] | CC50 [4] | EC50 [5]
71 µM | Cc1ccccc1Sc1c(C)c(=O)[nH]c(=O)n1COCCO | > 250 µM | – | – | – | –
> 250 µM | Cc1c(Sc2ccc(F)cc2)n(COCCO)c(=O)[nH]c1=O | > 250 µM | – | – | – | –
> 250 µM | Cc1c(Sc2ccc(C#N)cc2)n(COCCO)c(=O)[nH]c1=O | > 250 µM | – | – | – | –
– | Cc1cc(C)cc(Sc2c(C(C)C)c(=O)[nH]c(=O)n2COCCO)c1 | 128 µM | – | – | – | –
7.9 µM | COC(=O)c1cccc(Sc2c(C)c(=O)[nH]c(=O)n2COCCO)c1 | 221 µM | – | – | – | –
> 6.6 µM | COC(=O)c1c(Sc2ccccc2)n(COCCO)c(=O)[nH]c1=O | 6.6 µM | – | – | – | –
5.7 µM | Cc1c(Sc2cccc(Br)c2)n(COCCO)c(=O)[nH]c1=O | 141 µM | – | – | – | –
10 µM | Cc1c(Sc2cccc(C#N)c2)n(COCCO)c(=O)[nH]c1=O | 234 µM | – | – | – | –
> 18 µM | O=C(Nc1ccccc1)c1c(Sc2ccccc2)n(COCCO)c(=O)[nH]c1=O | 18 µM | – | – | – | –
> 110 µM | CC(=O)c1ccc(Sc2c(C)c(=O)[nH]c(=O)n2COCCO)cc1 | 110 µM | – | – | – | –
0.98 µM | Cc1c(Sc2ccccc2)n(COCCO)c(=S)[nH]c1=O | 123 µM | – | – | – | –
0.22 µM | Cc1cc(C)cc(Sc2c(C)c(=O)[nH]c(=S)n2COCCO)c1 | 172 µM | – | – | – | –
2.6 µM | Cc1cccc(Sc2c(C)c(=O)[nH]c(=O)n2COCCO)c1 | 420 µM | – | – | – | –
3.3 µM | Cc1c(Sc2cccc(F)c2)n(COCCO)c(=O)[nH]c1=O | 282 µM | – | – | – | –
3.4 µM | CCCc1c(Sc2ccccc2)n(COCCO)c(=O)[nH]c1=O | 244 µM | – | – | – | –
45 µM | Cc1c(Sc2cccc(C(F)(F)F)c2)n(COCCO)c(=O)[nH]c1=O | 196 µM | – | – | – | –
34 µM | Cc1c(Sc2cccc([N+](=O)[O-])c2)n(COCCO)c(=O)[nH]c1=O | 170 µM | – | – | – | –
0.014 µM | CCc1c(Sc2cc(Cl)cc(Cl)c2)n(COCCO)c(=O)[nH]c1=O | 51 µM | – | – | – | –
7.3 µM | CC(=O)c1cccc(Sc2c(C)c(=O)[nH]c(=O)n2COCCO)c1 | 228 µM | – | – | – | –
> 250 µM | COc1ccc(Sc2c(C)c(=O)[nH]c(=O)n2COCCO)cc1 | > 250 µM | – | – | – | –
1.3 µM | Cc1c(Sc2cc(Cl)cc(Cl)c2)n(COCCO)c(=O)[nH]c1=O | 130 µM | – | – | – | –

SMILES | EC50 [1] | CC50 (MT4) | CC50 [2] | EC50 [3] | CC50 [4] | EC50 [5]
Cc1c(Sc2ccccc2)n(COCCO)c(=O)[nH]c1=O [HEPT] | 7 µM | 743 µM | 640 µM | 7.9 µM | 740 µM | > 250 µM
Cc1cn([C@H]2C[C@H](N=[N+]=[N-])[C@@H](CO)O2)c(=O)[nH]c1=O [ZIDOVUDINE] | 0.006 µM | 7.8 µM | – | – | – | –
